# Shown are actives, neighbours in structure and some others; about 9.4% of the full set was active somewhere.
# SKKanGAS inh: blocks kanamycin growth of S. pyogenes SKKanGAS strain | BacTiter-Glo, 6 h | inhibition, % at 7.5 µM | 300,000 tested, 1.3% active;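 active means mean replicate score, as percent of positive control median, at least 50; inconclusive means mean below 50 but one replicate at or above 50; inactive means mean and every replicate below 50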;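 further: strain carries kanamycin resistance gene driven by streptokinase promoter and grows in 40 µg/ml kanamycin; loss of luminescence reflects streptokinase promoter inhibition or plain growth inhibition; 0% = median of DMSO wells and 100% = positive control at its reference dose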
# CSC inhib: blocks cancer stem cells. cancer stem cell-like cells viability, luminescence. inhibition, % at 7.5 µM. 300,000 tested, 1.1% active. AID 2717; in the data active means inhibition above about 75%; inconclusive means no clear call, values can overlap the other calls; tested in HMLE shEcad cells
# Beta apoptosis: blocks beta cell apoptosis. INS-1E cytokine-induced death, ATP luminescence, 48 h; percent of positive-control rescue, neutral wells zero. protection from apoptosis, % (test concentration not listed). 300,000 tested, 0.8% active;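 active means Every replicate reaches about 75%, or at least half do and their mean reaches it too, limit read from the data; inconclusive means At least half of replicates reach the limit but their mean does not; inactive means Under half of replicates reach the limit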;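 further: 0% = cytokine-treated negative control wells and 100% = positive control rescue; higher means more ATP so stronger rescue from cytokine killing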
# T cruzi repl: blocks replication of Trypanosoma cruzi. inhibition, % (no concentration beside the values). T. cruzi beta-gal in NIH3T3, luminescence, 90 h. 300,000 tested, 1.4% active;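 active means mean inhibition across valid replicates above about 55%, limit read from the data; inconclusive means mean below that limit but half or more replicates reach it; inactive means mean below it, under half of replicates reach it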;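 further: signal also drops with host cell toxicity which is not excluded here; 0% = plate median of DMSO wells and 100% = zero luminescence signal; higher percent means less beta-gal luminescence so fewer parasites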
#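 Incubation – ≥90 h infection period, 3 h prior cell attachment · System – NIH/3T3 fibroblasts plus reporter T. cruzi · Doses – compound pinned at 50 nL/well, DMSO · Read-out basis – percent inhibition of parasite-derived β-gal signal · Signal – luminescent β-galactosidase signal after 60 min lysis · Also added – 5000 T. cruzi trypomastigotes/well · Medium – Low-serum DMEM with 2% FBS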
# L major viab: reduces viability of Leishmania major promastigotes | resazurin fluorescence viability | inhibition, % at 10 µM | 200,000 tested, 9% active; in the data active means inhibition above about 50%;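 further: promastigotes grown with compound for 44 hours at 28 °C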
# Mdm2-MdmX inh: disrupts the human Mdm2-MdmX interaction; O15151+Q00987; SaOS-2 split-luciferase Mdm2/MdmX complementation, luminescence; inhibition, % at 8 µM; 330,000 tested, 3% active; AID 485346;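 active means inhibition of at least 50% at 8 µM in the primary screen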
# Mdm2-MdmX conf: confirmation of human Mdm2/MdmX interaction inhibitors; inhibition, % at 8 µM; Mdm2-MdmX binding, luminescent assay; shares compounds with Mdm2-MdmX inh; 10,000 tested, 55% active; in the data active means inhibition above about 40%
# FLuc counter: counter-screen for Mdm2/MdmX inhibitors: full-length luciferase. inhibition, % at 8 µM. AID 504607. SaOS-2 full-length luciferase counterscreen, luminescence. shares compounds with Mdm2-MdmX inh. 6,200 tested, 77% active;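 active means mean inhibition at 8 µM reaching about 37%, which flags the compound as non-specific, limit read from the data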;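 further: p53-null SaOS-2 cells with luciferase driven by a doxycycline-inducible promoter; compound on cells about two nights before reading with doxycycline added after day one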
# Starred values were filed as active, the others as inactive; ? = inconclusive; nt = no result shown.
SMILES,SKKanGAS inh,CSC inhib,Beta apoptosis,T cruzi repl,L major viab,Mdm2-MdmX inh,Mdm2-MdmX conf,FLuc counter
C=C[C@@H]1c2cc(C)ccc2N(S(=O)(=O)c2ccc(C)cc2)[C@H](c2ccc(OC(C)=O)cc2)C1(C#N)C#N,nt,113.3*,16.9,nt,nt,71.6*,64.9*,71.8*
CCCC[C@@H]1C=C(C(=O)O)[C@H](c2ccc(C#N)cc2)N1S(=O)(=O)c1ccc(C)cc1,nt,nt,nt,nt,nt,21.1,nt,nt
Cc1cccc(NS(=O)(=O)c2ccc(C)c(C(=O)OCC(=O)Nc3cc(C)on3)c2)c1,3.9,10.2,-3.9,6.1,14.1,88.1*,75.5*,32.1
Cc1ccc2[nH]c(=O)c3cc(C(=O)N(CCCOC(C)C)Cc4ccco4)sc3c2c1,16.5,9.3,-1.1,27.6,75.0*,69.0*,25.2,nt
NNC(=O)c1cc(-c2ccc(N)cc2)nc2ccc(Br)cc12,16.5,13.3,-3.2,30.9,nt,0.4,nt,nt
CC(CC(=O)Nc1cccnc1)c1ccccc1 (stereo not given),-2.4,-3.7,2.6,-11.5,-3.2,6.8,nt,nt
CSc1c(CC(=O)Nc2ccccc2Cl)n(Cc2ccccc2)c2ccccc12,-2.9,8.6,-0.1,nt,1.0,58.3*,7.7,nt
COc1ccc(Cn2c(SCc3ccccc3C)nc3cc(OC)c(OC)cc3c2=N)cc1,60.1*,99.7*,108.5*,48.2,100.5*,96.9*,52.4*,48.4*
Oc1ccc(/C=N/Nc2cc(N3CCCC3)nc(N3CCCC3)n2)cc1,-17.4,5.3,5.3,52.9,12.8,29.2,nt,nt
CCCNC(=S)Nc1ccc(F)cc1F,8.0,-12.6,-0.8,-28.2,nt,22.4,nt,nt
CCOC(=O)c1ccc(Nc2nc(=O)c3cccnc3s2)cc1,17.6,31.3,-1.6,-2.4,-10.7,70.9*,40.6*,72.5*
CC(C)c1nnc(NC(=O)CCC(=O)NCc2ccc(F)cc2)s1,-2.3,-16.1,-3.8,7.9,nt,-8.1,nt,nt
NC(=S)n1[nH]c(-c2ccc([N+](=O)[O-])cc2)c(N=Nc2cccc(Cl)c2)c1=O,22.0,nt,nt,-41.9,46.6,96.7*,90.8*,39.8*
CCC(C(=O)O/N=C(\N)c1ccc(C)cc1)c1ccccc1 (stereo not given),-1.6,nt,-4.7,-0.1,16.9,50.5*,17.6,nt
COc1ccc(CCNC(=O)CN2c3cccc4cccc(c34)S2(=O)=O)cc1,nt,nt,nt,nt,nt,11.8,nt,nt
C=CCNc1nc(-c2ccccn2)nnc1-c1ccccc1,5.6,-12.8,4.4,69.1*,99.7*,55.1*,60.2*,40.5*
COc1ccc(S(=O)(=O)N2CCN(C(=O)c3ccc(C)o3)CC2)cc1,3.6,nt,-5.0,-3.9,nt,9.5,nt,nt
CC(OC(=O)CN1C(=O)NC2(CCCC2)C1=O)c1ccc(F)cc1 (stereo not given),nt,-3.5,-2.3,nt,nt,1.3,nt,nt
O=C(COc1ccc(Oc2ccccc2)cc1)NCc1cn2ccccc2n1,-12.0,60.0,2.2,39.3,3.1,56.0*,56.6*,73.0*
CCc1ccc2c(c1)C1(NN=C(c3ccc(C)cc3)S1)C(=O)N2 (stereo not given),80.4*,9.2,49.8,?,98.7*,74.3*,67.8*,63.2*
O=C(COC(=O)c1cc[n+]([O-])cc1)Nc1ccc(Cl)cc1C(F)(F)F,-13.8,-3.0,-4.2,8.2,nt,3.6,nt,nt
COc1ccc(CC(=O)NNC(=O)c2c(-c3ccccc3Cl)noc2C)cc1OC,3.0,-9.8,-14.5,2.0,nt,-5.4,nt,nt
CN(C)/C=C/C(=O)c1cc(F)cc(C(F)(F)F)c1,1.7,-6.7,1.9,-22.2,-0.8,2.1,nt,nt
CCCN1C(=O)/C(=C/c2c(N3CCNC(=O)C3CC(=O)OCC)nc3c(C)cccn3c2=O)SC1=S (stereo not given),24.3,50.0,6.4,22.1,nt,73.5*,67.5*,74.3*
O=C(NC(=S)NN1CCCCC1c1cccnc1)c1ccc(Cl)cc1Cl (stereo not given),14.2,-5.2,-5.7,29.0,nt,5.0,nt,nt
SMILES,SKKanGAS inh,CSC inhib,Beta apoptosis,T cruzi repl,L major viab,Mdm2-MdmX inh,Mdm2-MdmX conf,FLuc counter
Cc1ccc(C(=O)CSc2nnc(-c3ccc4[nH]c(C)c(C)c4c3)o2)cc1C,-9.7,5.1,4.3,43.9,7.5,51.4*,8.8,nt
CCOC(=O)C1(CCOc2ccccc2)CCN(Cc2nccn2CC)CC1,11.4,6.8,-2.4,16.8,31.2,9.5,nt,nt
Cc1ccc(Cc2cnc(NC(=O)/C(C#N)=C/c3ccc(-c4ccc([N+](=O)[O-])cc4)o3)s2)cc1,-2.0,2.3,2.0,-20.5,-6.3,57.7*,5.0,nt
CC(C)c1ccc2c(c1)C1(NN=C(c3ccccc3)S1)C(=O)N2 (stereo not given),98.6*,116.1*,73.6,65.8*,98.8*,59.0*,69.2*,69.2*
Cc1cc(C(=O)COc2cccc3cccnc23)c(C)n1C,-8.2,6.1,12.6,-5.9,-4.0,-9.2,nt,nt
O=C(NCc1cc(C(F)(F)F)ccc1Cl)c1cccc2c1C(=O)c1ccc(-c3ccc(OC(F)(F)F)cc3)cc1S2(=O)=O,nt,19.1,3.8,nt,nt,77.2*,-13.0,nt
Cc1ccc(-n2ncc3c(N4CCN(c5ccccc5)CC4)ncnc32)c(C)c1,18.5,31.2,nt,19.0,1.2,70.2*,69.5*,64.0*
COc1cc2nc(SCC(=O)c3ccc(Br)cc3)n3nc(C)nc3c2cc1OC,7.5,-14.8,3.8,10.0,0.6,65.2*,18.6,nt
COc1ccc(Cl)cc1NC(=O)CN(C)C(=O)c1sc2ccccc2c1Cl,nt,nt,0.9,nt,nt,54.0*,17.5,nt
O=C(OCn1ncc(Cl)c(Cl)c1=O)c1ccc(F)cc1,3.8,nt,102.2*,62.6*,97.8*,93.2*,100.2*,50.4*
CCOc1ccccc1NC(=O)c1cc(-c2cc(OC)c(OC)c(OC)c2)nc2ccccc12,27.0,-9.1,8.8,36.1,nt,54.7*,29.9,nt
COc1cccc(CNC(=O)CSc2nnc3c(n2)[nH]c2ccc(OC)cc23)c1,9.1,-1.4,2.7,4.6,nt,30.7,nt,nt
CCN(CC)CCN1C(=O)C2C(C(=O)Nc3cccc(C)c3)C3C=CC2(O3)C1C(=O)NC1CCCC(C)C1C (stereo not given),13.8,-9.7,-11.8,4.9,nt,13.9,nt,nt
CC(C)(C)N(Cc1ccccc1)C(=O)COC(=O)c1ccc(S(=O)(=O)N2CCOCC2)cc1,nt,nt,1.6,nt,nt,-17.6,nt,nt
COc1ccc(NS(=O)(=O)c2cc(NC(=O)c3ccc(=O)[nH]c3)ccc2N2CCCC2)cc1,20.4,133.5*,0.8,-14.2,nt,82.1*,72.8*,43.5*
CCNC(=S)N1CCc2cc(OC)c(OC)cc2C1COc1ccccc1OC (stereo not given),2.8,-5.8,2.7,11.6,19.1,-1.9,nt,nt
O=C(Cc1nc2ccccc2[nH]1)c1cccc([N+](=O)[O-])c1,15.8,90.8*,58.7,23.2,nt,87.3*,77.0*,38.6*
Cc1ccc(-c2c(C#N)c(N)n3c(nc4ccccc43)c2C#N)cc1,52.2*,70.7,80.3*,26.4,11.1,77.2*,54.9*,57.7*
Clc1ccc(Cl)c2sc(N3CCCC3)nc12,-6.4,9.8,-4.3,30.5,-6.2,-12.8,nt,nt
